The source made the active and inactive calls. The calls are words filed in the database; no cut-off is given here.
What was measured:
HepG2 [1] = experiment: Cytotoxicity against human HepG2 cells assessed as cell survival under hypoxic condition at 10 uM after 24 hrs by clonogenic assay; format: functional; settings: HepG2, 24 h, read-out: Survival
Outline: (§1)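 HepG2 in RPMI 1640 + 10% FBS, 3.5 × 10^3 cells/well, grown 24 h at 37 °C normoxic, then exposed to vehicle (0.1% DMSO) or drug. Hypoxia 1% O2/5% CO2/94% N2 at 37 °C for 5 h in glove chamber, then reoxygenated (5% CO2, 37 °C) for the rest of 10 days. Acetic acid fixation, crystal violet stain. Colonies >50 μm counted in three random 1-mm grids, expressed relative to controls; Mann–Whitney test.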

HepG2 [2] = experiment: Cytotoxicity against human HepG2 cells in normoxic condition after 48 hrs by MTT assay; format: functional, cell-based
Outline: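 HepG2 cells (passage 2 from frozen stock) in RPMI 1640 with 10% FBS, dosed during log-phase growth with drug or vehicle (0.1% DMSO). Normoxic incubation at 37 °C, 5% CO2 for 48 h, then MTT read-out. Duplicate plates split from the same stock cells.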

HepG2 [3] = experiment: Cytotoxicity against human HepG2 cells in hypoxic condition after 48 hrs by MTT assay; format: functional, cell-based
Outline: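 HepG2 cells (passage 2, RPMI 1640 + 10% FBS) given drug or 0.1% DMSO vehicle in log phase. 22 h normoxia, then 2 h hypoxia (1% O2, 5% CO2, 94% N2, 37 °C) in a glove chamber checked by methylene blue indicator, then 24 h reoxygenation. MTT read at 48 h; parallel normoxic duplicate plate.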

HepG2 [4] = experiment: Cytotoxicity against human HepG2 cells assessed as cell survival under normoxic condition at 10 uM […] by clonogenic assay relative to control; format: functional; settings: read-out: Survival
Outline: (§2)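 HepG2 in RPMI 1640 + 10% FBS, 3.5 × 10^3 cells/well, allowed 24 h growth at 37 °C. Vehicle (0.1% DMSO) or drug then applied, with 10 days incubation under normoxia (5% CO2, 37 °C). Fixed in 10% acetic acid, stained with crystal violet. Colonies >50 μm were counted visually in three random 1-mm × 1-mm grids, relative to controls; Mann–Whitney test.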

HepG2 [5] = experiment: Cytotoxicity against human HepG2 cells assessed as assessed as cell survival under hypoxic condition at 50 uM after 24 hrs by clonogenic assay; format: functional; settings: HepG2, 24 h, read-out: Survival; outline: as §1
HepG2 [6] = experiment: Cytotoxicity against human HepG2 cells assessed as cell survival under normoxic condition at 50 uM after 24 hrs by clonogenic assay relative to control; format: functional; settings: HepG2, 24 h, read-out: Survival; outline: as §2
HepG2 [7] = experiment: Down regulation of hypoxia inducible P21 gene expression in human HepG2 cells at 20 uM by RT-PCR; format: functional, cell-based
Outline: (§3)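 Total RNA extracted with TRIzol, then quantitative RT-PCR: 50 °C 2 min, 95 °C 10 min, 40 cycles of 95 °C 15 s / 60 °C 1 min, with melting curves. Ct normalized to GAPDH; treated-minus-control ΔCt converted by 2^ to relative expression.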

HepG2 [8] = experiment: Cytotoxicity against human HepG2 cells assessed as cell survival under normoxic condition assessed as cell survival at 100 uM after 24 hrs by clonogenic assay relative to control; format: functional; settings: HepG2, 24 h, read-out: Survival; outline: as §2
HepG2 [9] = experiment: Cytotoxicity against human HepG2 cells assessed as cell survival under hypoxic condition at 100 uM after 24 hrs by clonogenic assay relative to control; format: functional; settings: HepG2, 24 h, read-out: Survival; outline: as §1
HepG2 [10] = experiment: Down regulation of hypoxia inducible VEGF gene expression in human HepG2 cells at 20 uM by RT-PCR; format: functional, cell-based; outline: as §3
HepG2 [11] = experiment: Down regulation of hypoxia inducible HIF1alpha gene expression in human HepG2 cells at 20 uM by RT-PCR; format: functional, cell-based; outline: as §3
HepG2 [12] = experiment: Cytotoxicity against human HepG2 cells assessed as cell survival under hypoxic condition at 25 uM after 24 hrs by clonogenic assay relative to control; format: functional; settings: HepG2, 24 h, read-out: Survival; outline: as §1
HepG2 [13] = experiment: Cytotoxicity against human HepG2 cells assessed as cell survival under hypoxic condition at 400 uM after 24 hrs by clonogenic assay relative to control; format: functional, cell-based; settings: in the assay text read “normoxic” for “hypoxic”
HepG2 [14] = experiment: Cytotoxicity against human HepG2 cells assessed as cell survival under normoxic condition at 25 uM after 24 hrs by clonogenic assay relative to control; format: functional; settings: HepG2, 24 h, read-out: Survival; outline: as §2
[15] = Homo sapiens, HepG2, 48 h, read-out: IC50

Question: Which results are given for c1ccc(C2=Nc3ccccc3OC2)cc1?
Answer: viability at 10 µM (HepG2 [1]): -71%; IC50 (HepG2 [2]; [15]): 87 µM; IC50 (HepG2 [3]; [15]): 10 µM

Question: With Cc1ccc(C2=Nc3ccc(Cl)cc3OC2)cc1 as the molecule, how does the IC50 (HepG2 [2]; hepg2) read?
Answer: Not Active

Question: What about the IC50 (HepG2 [3]; [15]) of the same molecule?
Answer: 10 µM

Question: For O=[N+]([O-])c1ccc2c(c1)N=C(c1ccc(Cl)cc1)CO2, which viability at 10 µM (HepG2 [4]) is on record?
Answer: 10%

Question: What about the viability at 10 µM (HepG2 [1]) of the same molecule?
Answer: -28%

Question: And the IC50 (HepG2 [2]; [15])?
Answer: 78 µM

Question: And the viability at 50 µM (HepG2 [5])?
Answer: -83%

Question: And the viability at 50 µM (HepG2 [6])?
Answer: -11%

Question: And the IC50 (HepG2 [3]; [15])?
Answer: 20 µM

Question: How did the IC50 (HepG2 [2]; hepg2) turn out when Cc1ccc2c(c1)N=C(c1ccc(F)cc1)CO2 was run?
Answer: Not Active

Question: What about the IC50 (HepG2 [3]; hepg2) of the same molecule?
Answer: Not Active

Question: Which results are given for Cc1ccc2c(c1)N=C(c1ccc(Cl)cc1)CO2?
Answer: Activity (HepG2 [7]): Active; viability at 100 µM (HepG2 [8]): 10%; viability at 100 µM (HepG2 [9]): -90%; viability at 50 µM (HepG2 [5]): -65%; Activity (HepG2 [10]): Active; Activity (HepG2 [11]): Active; viability at 25 µM (HepG2 [12]): -31%; viability at 50 µM (HepG2 [6]): 3%; Activity (HepG2 [13]): Not toxic; viability at 25 µM (HepG2 [14]): 5%; IC50 (HepG2 [3]; [15]): 87 µM

Question: For Clc1ccc2c(c1)N=C(c1ccccc1)CO2, which IC50 (HepG2 [2]; [15]) is on record?
Answer: 78 µM

Question: What about the IC50 (HepG2 [3]; [15]) of the same molecule?
Answer: 30 µM

Question: Which IC50 (HepG2 [2]; hepg2) does the source give for Cc1ccc(C2=Nc3cc(F)ccc3OC2)cc1 here?
Answer: Not Active

Question: What about the IC50 (HepG2 [3]; [15]) of the same molecule?
Answer: 100 µM

Question: Which IC50 (HepG2 [2]; [15]) does the source give for Clc1ccc(C2=Nc3ccc(Cl)cc3OC2)cc1 here?
Answer: 88 µM

Question: What about the IC50 (HepG2 [3]; [15]) of the same molecule?
Answer: 28 µM
